This passage reports cytotoxicity results from ChEMBL document CHEMBL4513216, “Probing the Open Global Health Chemical Diversity Library for Multistage-Active Starting Points for Next-Generation Antimalarials” (ACS Infect Dis, 2020).

The series can be described thus: Toxicity liver stage against HepG2, at 10uM. The series is classed as cell-based. Further details: test concentration 10 uM, cell line HepG2-A16-CD81EGFP. Conditions: human, HepG2-A16-CD81EGFP cells; read-out: INHIBITION
In a few lines: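 Uninfected HepG2-A16-CD81EGFP cells, 3 × 10^3 per well, 1536-well, plated on prespotted compound at 10 μM final, parasite-free screening media added to match infected plates; puromycin 10 μM positive, DMSO 0.5% negative; run in parallel with 48 h PbLuc assay at 37 °C, 5% CO2; viability by CellTiter-Glo luminescence, normalized to controls.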

On to `Cc1ocnc1C(=O)N(C)[C@@H]1CCC[C@@H](N2CCCC2)[C@@H]1O`, for which the cytotoxicity at 10 µM was -3.7%.
Under `COc1ccc2nc(C)c(C(=O)NCCN3CCS(=O)(=O)CC3)cc2c1` stands -15.2%; under `O=C(NCCO)Nc1ccc(Cl)cc1-n1cccc1`, 7.82%; under `Cc1cc(C)nc(N2CCC(C(=O)Nc3ncc[nH]3)CC2)n1`, 4.47%.
Take `Cn1ccc(C(=O)NCC2(O)CCN(c3cnccn3)C2)n1` (configuration not stated): the cytotoxicity at 10 µM was determined as 3.45%.
Under `CCOCC1CN(Cc2cccc(C#N)c2)Cc2nccn2C1` (configuration not stated) stands -8.22%.
The same measure for `CC1CCCCN1C(=O)c1nc2c(n1C(C)C)CCN(C(=O)C1CC1)C2` (configuration not stated): 15.4%; for `CC(C)(C)c1ccc(=O)n(CN2CCCC(C(F)(F)F)C2)n1` (configuration not stated): -2.19%.
The same measure for `CC(OCC1CC1)C(=O)NCc1ccc(Cn2ccnc2)cc1` (configuration not stated): 15.6%; for `COc1cccc(N2CCN(Cc3nccn3C(C)C)CC2=O)c1`: 1.85%; for `COc1ccc(CCC(=O)N2CCCCC2Cn2cccn2)cc1F` (configuration not stated): -8.7%.
With `CCN1CCN(C(=O)c2cn(Cc3ccccc3)c3ncccc23)CC1`, the cytotoxicity at 10 µM was -1.6%.
The same measure for `CC(NCc1ccncc1)c1cc2c(cc1Br)OCCO2` (configuration not stated): -1.41%; for `CC(=O)N1CCN(C(=O)NC(C)C)CC2(CNC(=O)C2)C1` (configuration not stated): -1.63%.
The same measure for `CCN(CC)CCNc1c(-c2ccccc2)c(=O)c1=O`: -0.686%; for `COc1cc(C)c(CN2CCC3(CC2)C(C(=O)O)CC(=O)N3C)cc1C` (configuration not stated): -8.58%.
With `CCCN(C)c1ccc(C(=O)NCc2ccnc(C)n2)cc1`, the cytotoxicity at 10 µM was 6.6%.
Under `c1cc(CN2CCCn3nnc(COCC4CC4)c3C2)ccn1` stands -113%; under `O=C(Nc1ccccn1)NC(CCCO)c1ccccc1` (configuration not stated), 3.72%.
The same measure for `Cc1nc(N2CCC(CN3CCCC3)CC2)c2cnn(C)c2n1`: 8.39%; for `CC(C)c1ncc(CN2CCC(CO)C2)cn1` (configuration not stated): -25.8%.
The same measure for `Nc1ccc(C(=O)N2CCCC(c3nccn3Cc3cscn3)C2)cn1` (configuration not stated): -4.92%; for `CSc1ccc(C(=O)N2CC(=O)N(CC(C)(C)C)CC(O)C2)cc1` (configuration not stated): 8.6%; for `c1csc(-c2nc(CN3CCOC(Cn4cccn4)C3)cs2)c1` (configuration not stated): -8.25%.
As for `CCN1CCC2(CC1)CC(NC(=O)N(C)C)c1cc(C)ccc12` (configuration not stated), the cytotoxicity at 10 µM was -13.1%.
Regarding `Cc1n[nH]c(C)c1Sc1ccccc1NC(=O)N1CCCC(C(N)=O)C1` (configuration not stated), the cytotoxicity at 10 µM was -7.59%.
Under `COc1cccc2c1ccn2CCC(=O)Nc1c2c(nn1C)CSC2` stands 5.11%; under `O=C(CN1CC(c2ccccc2)CC1=O)N1CCN(c2nccs2)CC1` (configuration not stated), -1.7%; under `F[C@@H]1CN(Cc2cccnc2)C[C@@H]1OCc1nc2ccccc2[nH]1`, 5.22%.
Under `N#Cc1ccc(CSCCN2CCOCC2)cc1` stands 4.2%.
For the molecule `Cc1ccc(C(CNCc2ccncc2)N2CCOCC2)s1` (configuration not stated), the cytotoxicity at 10 µM is -14.6%.
The same measure for `CCc1nc(C2CCCN2CC(=O)N2CCc3ccccc32)no1` (configuration not stated): -11.2%.
Under `CC(=O)N1CCC(C(=O)Nc2nc(C3CC3)cs2)CC1` stands -3.28%.
The same measure for `Cc1cc(C)c(Cn2cncn2)cc1CN1CC[C@H](CO)[C@@H](O)C1`: -5.42%; for `Cc1cnc(N2CCOC3(CCCN(C(=O)C(C)C)C3)C2)nc1` (configuration not stated): 10.9%.
As to `CN(Cc1cc(-c2ccncc2)no1)C(=O)[C@@H]1CSCN1C`, the cytotoxicity at 10 µM is -2.62%.
For the molecule `CCc1noc(C)c1C(=O)N(C)Cc1ncc(C)c(OC)c1C`, the cytotoxicity at 10 µM is -1.06%.
Under `CCN1CC2(CC1=O)CN(C(=O)N(C)C)CCN(S(C)(=O)=O)C2` (configuration not stated) stands -0.757%; under `O=C1NCC2(CCC(C(=O)N3CCC(O)CC3)CC2)Oc2ccccc21` (configuration not stated), -21.7%.
For `COc1ccc(-c2nc3c([nH]2)CCCNC3=O)cc1OC`, the cytotoxicity at 10 µM is 26.6%.
With `COc1cccc(S(=O)(=O)N2CCCCC2CCN2CCCC2=O)c1` (configuration not stated), the cytotoxicity at 10 µM was 7.12%.
Under `COCc1nc(C(=O)N(Cc2ccccc2)CC(C)C(=O)O)cs1` (configuration not stated) stands 4%; under `CN1CCCN(C(=O)NCc2ccccc2Cn2cncn2)CC1`, 3.58%; under `Cc1ccnc(C2CN(Cc3cnn(-c4ccccc4C(=O)O)c3)C2)n1`, 6%.
Under `c1coc(CN2CCC3(CC2)COC(COCC2CC2)C3)c1` (configuration not stated) stands -4.37%.
As for `CCC(=O)NC(CC)c1ccccc1C` (configuration not stated), the cytotoxicity at 10 µM stood at 5.14%.
Regarding `CC(C)OC(=O)CNC(=O)Nc1ccc(-c2nc(C(C)C)no2)cc1`, the cytotoxicity at 10 µM is -5.81%.
Under `Cc1cnc2[nH]c(C(F)(F)F)c(CN3CCOCC3)c2c1` stands 11.7%; under `COc1cc(N2CC[C@@H]3[C@@H](CC2)OCCN3CC2CC2)ncn1`, -107%; under `Cc1nnc(CN(Cc2ccc(Cl)c(Cl)c2)C2CC2)o1`, 4.85%.
The same measure for `Cc1ccc(F)c2c1CCCN2Cc1cc(=O)n(C)c(=O)n1C`: 13.6%; for `O=C1CC(c2cccc(O)c2)c2sc(C(=O)O)c(-c3ccccc3)c2N1` (configuration not stated): 6.33%.
Turning to `CCc1ccsc1C(=O)N1CCCC(c2noc(C)n2)C1` (configuration not stated), the cytotoxicity at 10 µM stood at 3.77%.
The same measure for `CN(C)c1cc2c(nn1)CCN(C(=O)C1Cc3ccccc3S1)C2` (configuration not stated): -9.52%; for `Cn1cnc(S(=O)(=O)NCC2CCN(C(=O)Oc3ccccc3)CC2)c1`: -11.1%; for `O=C(c1ccco1)N1C[C@@H]2OCCN(c3ncccn3)[C@@H]2C1`: 6.4%.
Under `O=C(COCc1nc(-c2ccncc2)no1)NC1CCCCC1` stands -8.19%.
For the molecule `Cc1ccsc1CNC1CCCN(Cc2noc(C3CC3)n2)C1` (configuration not stated), the cytotoxicity at 10 µM is -4.98%.
The same measure for `CC(C(=O)NCC1CCCCC1)S(=O)(=O)Cc1csc(-c2cccs2)n1` (configuration not stated): -9.44%; for `COc1ccc(CNCC2CCN(CCO)CC2)cc1F`: -3.71%; for `Cc1cc(=O)n(C)cc1NC(=O)Cc1cccc(F)c1`: -3.86%.
Under `CC(C)CN1CCc2[nH]cnc2C12CCN(C(=O)c1cncn1C)CC2` stands -8.1%.
Under `Cc1ccn(C)c(=O)c1NC(=O)N(C)Cc1cccc(OC(C)C)c1` stands 2.29%; under `CCCOc1ccc2ccccc2c1CN1CC[C@@]2(O)CCNC[C@H]2C1`, -148%; under `CNC(=O)[C@@H](C1CCCCC1)N1CCC[C@H]1C(=O)NCCN1CCCC1`, -4.31%.
Turning to `CCc1cccc(CC)c1NC(=O)c1ccccc1N(C)S(C)(=O)=O`, the cytotoxicity at 10 µM amounted to 11.4%.
`NC(=O)C(c1ccc(F)cc1)N1CCN(CCO)CC1` (configuration not stated): the cytotoxicity at 10 µM was -5.46%.
Turning to `CCC(=O)NCC(=O)NCC1(O)CCC(C(C)(C)C)CC1` (configuration not stated), the cytotoxicity at 10 µM was 6.93%.
The same measure for `CS(=O)(=O)N1CCc2[nH]nc(Cc3cccs3)c2C1`: 1.44%; for `O=C(NCCNc1cnccn1)N1CC=C(c2ccc(O)cc2)CC1`: 18.6%.
Under `COCC1CCCCN1Cc1nc(-c2ccoc2)oc1C` (configuration not stated) stands 1.93%; under `Cn1c(=O)c2c(n3ncnc13)NC(=O)CC2c1ccc(F)cc1` (configuration not stated), 5.64%.
The same measure for `Cc1cc(C(F)F)nn1C(C)C(=O)NCc1ncc[nH]1` (configuration not stated): 5.46%.
Consider `c1ccc(-c2cnn3cc(CN4CCC5(CCO5)CC4)cnc23)cc1`, for which the cytotoxicity at 10 µM was determined as 1.64%.
In the case of `O=C(Cc1ccccn1)N1CCN(C(=O)CC2CCCC2)CC1`, the cytotoxicity at 10 µM is -10.5%.
The same measure for `O=C(c1cccnc1)N1Cc2[nH]nc(COCCO)c2C1`: 13.3%; for `NC(=O)c1cc2c(nc1CCOc1ccc(F)cc1)CCC2`: 4.22%.
Under `CC(C)N1CCc2ncn(C)c2C1C(=O)N1CCOCC1` (configuration not stated) stands 10.9%; under `Cc1ccc(NC(=O)N2CCOC(C(N)=O)C2)cc1C(F)(F)F` (configuration not stated), -146%.
Under `COc1ccccc1C1(NCc2c(C)nc3c(C)cccn23)CCCC1` stands 15.2%.
As for `CN(CCCNC(=O)CN1CCS(=O)(=O)CC1)c1ccccc1`, the cytotoxicity at 10 µM was -4.65%.
`CC(C)N1CCC2(CCCNC2)C1=O` (configuration not stated): the cytotoxicity at 10 µM amounted to 0.906%.
The same measure for `COc1ccc(CN(C)C(=O)CN2CC(n3cccn3)C2)cc1F`: -0.717%.
The same measure for `COCCn1cnc2ccc(NC(=O)CCCn3cccn3)cc2c1=O`: 6.43%; for `COc1ncnc2c1CCN(C(=O)NCc1cccnc1)CC2`: -133%; for `COCCNC(=O)N1CCN(C(C)C(=O)NC(C)C)CC1` (configuration not stated): 10.6%.
The same measure for `COc1ccccc1CCNC(=O)N(C)C(C)CS(C)(=O)=O` (configuration not stated): -48.8%; for `CC(=O)N1CCCC(c2ccc(N3CCN(C)CC3)cn2)C1` (configuration not stated): -28.9%.
As to `Cc1ccc(C(=O)N(Cc2ccccc2F)C2CC2)c(=O)[nH]1`, the cytotoxicity at 10 µM was 0.846%.
Under `CS(=O)(=O)c1ccc2c(c1)N(C(=O)Cc1ccc(F)cc1)CCC2` stands 9.95%; under `Cc1ccc(C2CSCCN2C(=O)c2ccc(C(N)=O)cc2)o1` (configuration not stated), -2.12%.
The same measure for `O=C(CN1CCCC(c2ccn[nH]2)C1)Nc1nc2c(s1)CCC2` (configuration not stated): -42.4%.
Under `O=C1NC2(CCN(CC3CC3)CC2)CC1c1ccccc1` (configuration not stated) stands -7.64%; under `CC(C)c1n[nH]c(C2CN(C(=O)c3cc4c(s3)CCC4)CCO2)n1` (configuration not stated), -11%; under `CCNC(=O)NC(=O)CNC1(c2noc(C)n2)CCCCC1`, -1.3%.
As to `CCS(=O)(=O)N1C[C@@H](OCc2cccnc2)[C@H]2OCCC[C@H]21`, the cytotoxicity at 10 µM stood at 3.6%.
`CS(=O)(=O)N1CCCC12CCCN(S(=O)(=O)c1ccc(F)cc1)C2` (configuration not stated): the cytotoxicity at 10 µM is 0.442%.
